According to PubChem BioAssay AID2609 (Broad Institute, 2010):

Test system: BJeLR fibroblasts viability, Alamar Blue fluorescence, 48 h
Experiment: cytotoxicity toward Ras-transformed BJeLR fibroblasts, dose response, cell-based, alamar blue fluorescence, powder samples (AID 2609)
In short: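 Technique: Alamar blue fluorescence, excitation 544 nm, emission 590 nm / Medium: DMEM plus M199 with heat-inactivated fetal bovine serum / Timing: 48 h compound exposure, 37 °C, then ~16 h alamar blue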

Structure (SMILES)	EC50
CCOc1ccc(Nc2nc(N)nc(CCl)n2)cc1	2210 nM
Cc1ccc(C2CC(c3cccs3)=NN2C(=O)CCl)cc1 (centres undefined)	2920 nM
C=CCOc1ccccc1CN(C(=O)CCl)c1ccc2c(c1)OCO2	7650 nM
COc1cccc(N(C(=O)CCl)C(C(=O)NCCc2ccccc2)c2cccs2)c1 (centres undefined)	2350 nM
COc1ccc(CN(CCC(c2ccccc2)c2ccc(OC(C)C)cc2)C(=O)CCl)cc1OC (centres undefined)	890 nM
COc1ccc(C(C(=O)NC2CCCCC2)N(C(=O)CCl)c2cccc(Cl)c2)cc1 (centres undefined)	3190 nM
COc1ccc(N(C(=O)CCl)C(C(=O)NCCc2ccccc2)c2cccs2)cc1Cl (centres undefined)	990 nM
CCCCCCCN(C(=O)CCl)c1cccc(C)c1	3440 nM
Nc1nc(CCl)nc(Nc2ccc3ccccc3c2)n1	2500 nM
COc1ccc(N(C(=O)CCl)C(C(=O)NCCc2ccccc2)c2cccs2)cc1 (centres undefined)	1690 nM
Cc1ccc(N(C(=O)CCl)C(C(=O)NC2CCCCC2)c2cccnc2)cc1C (centres undefined)	1400 nM
COC(=O)[C@@H]1Cc2c([nH]c3ccccc23)C(C)(C)N1C(=O)CCl	4010 nM
COc1ccc(C(C(=O)NC2CCCCC2)N(C(=O)CCl)c2ccc(C)cc2)cc1 (centres undefined)	8330 nM
O=C(CCl)N=c1sccn1Cc1ccccc1Cl	4940 nM
